Bioassay records from PubChem BioAssay.
MrgX1 ag: agonists of human MrgX1 receptor, primary screen, HEK293 cells, Fluo-4 calcium flux. AID 588627, 2011. 0.44% of 310,000 active. B-score at 10 µM. Fluo-4 calcium fluorescence, agonist mode; stronger effect = higher value. Mas-related G-protein coupled receptor member X1 (Homo sapiens), Q96LB2;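 active = calcium response B-score plate-corrected fluorescence ratio at least 3 library SD, with starting fluorescence B-score inside 5 SD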
Target sequence (Q96LB2 whole entry, looked up): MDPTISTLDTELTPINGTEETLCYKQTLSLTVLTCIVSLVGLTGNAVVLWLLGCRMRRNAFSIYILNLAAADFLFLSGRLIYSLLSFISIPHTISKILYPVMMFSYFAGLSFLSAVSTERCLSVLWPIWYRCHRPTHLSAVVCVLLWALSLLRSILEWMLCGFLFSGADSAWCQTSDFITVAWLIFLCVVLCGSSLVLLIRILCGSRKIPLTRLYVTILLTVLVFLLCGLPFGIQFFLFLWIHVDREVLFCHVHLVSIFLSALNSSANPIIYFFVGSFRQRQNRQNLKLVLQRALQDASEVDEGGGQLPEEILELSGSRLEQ
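System – MrgX1-expressing HEK293 cells · Incubation – cells plated overnight, dye loaded 0.5 h 37 °C, 0.5 h room temperature · Technique – kinetic Fluo-4 NW fluorescence of intracellular calcium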
MrgX1 allo act: positive allosteric modulators of MrgX1, primary screen, HEK293 cells, Fluo-4 calcium flux; B-score at 10 µM; 0.63% of 310,000 active; Mas-related G-protein coupled receptor member X1 (Homo sapiens), Q96LB2; AID 588675, 2011; FDSS; stronger effect = higher value;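 active = plate-corrected calcium response at least 3 library SD above typical, normal starting fluorescence, not activating the receptor alone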;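 note: compound read alongside a low EC10 to EC30 dose of BAM8-22 agonist; peak minus trough fluorescence over baseline measured at the second addition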
RGS4 inh: RGS4 inhibitors, primary screen, cell-based, HEK293 M3R inducible RGS4, calcium flux | 0.45% of 310,000 active | Regulator of G-protein signaling 4 (Homo sapiens), P49798 | Fluo-4 calcium flux; stronger effect = higher value; triggered by carbachol at its EC20 | B-score at 10 µM;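 active = B-score, a plate-corrected calcium signal, over three deviations above library mean, with baseline fluorescence within five deviations of library mean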;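 note: RGS4 expression induced by doxycycline in cells with stable M3 receptor; B-score is computed from the integrated fluorescence ratio over baseline after carbachol; higher B-score means a larger calcium signal and so more RGS4 inhibition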
Target sequence (P49798 whole entry, looked up): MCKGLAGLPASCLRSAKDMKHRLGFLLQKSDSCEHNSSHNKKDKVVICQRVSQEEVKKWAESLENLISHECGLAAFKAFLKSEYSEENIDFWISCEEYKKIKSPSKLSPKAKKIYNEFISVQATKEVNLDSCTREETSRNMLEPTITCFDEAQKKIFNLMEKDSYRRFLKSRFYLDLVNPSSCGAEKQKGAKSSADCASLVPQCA
RGS4 pot: RGS4 potentiators or activators, primary screen, cell-based, HEK293 M3R inducible RGS4, calcium flux; carbachol calcium flux Fluo4; stronger effect = lower value; AID 463111, 2010; B-score at 10 µM; 0.92% of 310,000 active;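 active = B-score of the integrated calcium signal more than 4 SD below the library mean, with starting fluorescence not abnormally high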;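 note: negative B-score means reduced calcium response which marks RGS4 activation or potentiation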
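Assay system: HEK293 FlpIn-TREx cells, stable M3R, doxycycline-inducible RGS4 / Probe or stimulus: carbachol, ECmax concentration / Times: overnight RGS4 induction, 30 min dye load 37 °C, 20 min compound RT / Signal: kinetic calcium fluorescence imaging with Fluo4-AM dye, 2 µM / Measure: Agonist-evoked peak-minus-minimum fluorescence over baseline, integrated ratio, B score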
MrgX1 antagonist: antagonists of human MrgX1 receptor, primary screen, HEK293 cells, Fluo-4 calcium flux. Mas-related G-protein coupled receptor member X1 (Homo sapiens), Q96LB2. BAM8-22 antagonism; stronger effect = lower value. B-score at 10 µM. 1.3% of 310,000 active. AID 588676, 2011;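 active = calcium-response B-score plate-corrected more than 3 library SD below zero, starting fluorescence within 5 deviations, no agonist response on first addition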;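 note: peak minus trough fluorescence over baseline after final BAM8-22 challenge near maximal dose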
An asterisk follows results filed as active; i = inactive; . = no result shown. Only some compounds are listed: those with a hit (about 3.5% of all), similar ones and a draw of the others.

SMILES	MrgX1 ag	MrgX1 allo act	RGS4 inh	RGS4 pot	MrgX1 antagonist
O=C(CS(=O)(=O)c1c[nH]c2ccccc12)Nc1ccc(F)cc1	i	i	i	i	i
O=C(CSc1nnc(-c2ccccc2Cl)o1)N1CCCC1	i	i	i	i	i
O=C(Nc1ccc2oc(-c3cccc4ccccc34)nc2c1)c1ncn[nH]1	i	i	i	i	i
CCCOc1ccc(/C=C2/C(=O)ON=C2C)cc1OCC	i	i	i	i	i
COc1ccc(C(=O)C/C(=C\C(=O)c2ccc(C)cc2)c2ccccc2)cc1	i	i	i	-7.12*	-5.56*
CCN(CC)CCC(C)OC(c1ccccc1)c1ccccc1 (configuration not stated)	i	i	i	-8.69*	i
CC(C)NC(=O)NC(=O)COC(=O)c1ncc(Cl)c(Cl)c1Cl	i	i	i	i	i
COc1ccc(NS(=O)(=O)c2cccc(C(=O)NCC(c3ccc(OC)cc3)N3CCOCC3)c2)cc1 (configuration not stated)	i	i	i	i	-4.69*
COc1ccc(N2CCN(C(=O)COC(=O)c3cccc(S(=O)(=O)Nc4cccc(C)c4)c3)CC2)cc1	i	i	i	i	i
CCN(C(=O)CN1C(=O)COc2ccc(S(=O)(=O)N3CCCCCC3)cc21)c1cccc(C)c1	38.1*	i	i	i	i
CSCCC(=O)N(C)CC1CCCN(CCc2cccc(C(F)(F)F)c2)C1 (configuration not stated)	i	i	i	i	i
O=C1CCN(Cc2nc(-c3ccc(Cl)cc3)no2)CCN1	i	i	i	i	i
Cc1nn(CC(=O)NCc2ccccc2)c(C)c1[N+](=O)[O-]	i	i	i	i	i
Nc1c(-c2ccc(Cl)cc2)cnn1-c1cc(C(F)(F)F)cc(C(F)(F)F)c1	i	14.2*	i	i	i
O=C(Nc1cc2c3c(c1)CC(=O)N3CCC2)c1ccc(Br)o1	i	i	i	i	i
CCCCCCc1cc2cc(-c3nnc(-c4cc(OC)c(OC)c(OC)c4)o3)c(=O)oc2cc1O	79.9*	i	i	i	i
COc1cccc(/C=C/c2nc(C#N)c(NCC(C)C)o2)c1	i	i	i	i	i
O=C(CCl)N(C1CCCC1)C1CCS(=O)(=O)C1 (configuration not stated)	i	i	i	i	i
O=C(NCCN1C(=O)S/C(=C\c2cccs2)C1=O)[C@H](Cc1ccccc1)N1C(=O)c2ccccc2C1=O	i	i	i	i	-8.4*
N#C/C(=C\c1ccc(Sc2ccccc2)o1)c1nc2ccccc2[nH]1	i	7.59*	i	i	i
CSc1nc(NCC(C)C)c2c3c(sc2n1)CN(C)CC3	i	i	i	-7.36*	i
COc1ccccc1-c1cnn2c(NCc3ccccc3)cc(C)nc12	i	i	i	-7.28*	i
CCCCOc1ccc(/C=N/NC(=O)c2csc(C)c2C)cc1	i	i	i	-8.59*	i
COc1ccc(/C=N/Nc2ccccc2)cc1Cn1nc(C)c([N+](=O)[O-])c1C	i	i	i	i	i
CCN(Cc1ccc(C#CCCO)cc1)CC1CCCN(CCc2cccc(OC)c2)C1 (configuration not stated)	i	i	i	-7.01*	i
SMILES	MrgX1 ag	MrgX1 allo act	RGS4 inh	RGS4 pot	MrgX1 antagonist
COc1cccc(NC(=O)CNC(=O)c2ccc(F)cc2)c1	i	i	.	.	i
CC1CN(C(=O)COC(=O)c2cc(Cl)ccc2[N+](=O)[O-])CC(C)O1 (configuration not stated)	i	i	i	i	-4.78*
CC(C)CC(=O)NC1(C(F)(F)F)C(=O)Nc2c1c(=O)[nH]c(=O)n2Cc1ccco1 (configuration not stated)	i	i	i	i	i
CSCC(C)N1CCC(N2CCC(C(=O)NCc3ccccn3)CC2)CC1 (configuration not stated)	i	i	i	i	i
CCc1ccc(OCC(=O)NNC(=O)c2nn(CC)c(=O)c3ccccc23)cc1	i	9.58*	i	i	i
CN(C)CCOC1c2ccccc2CSc2ccccc21 (configuration not stated)	i	i	i	-8.88*	i
O=C(Nc1cccnc1)c1ccc(NS(=O)(=O)c2cccc([N+](=O)[O-])c2)cc1	i	14.5*	i	i	i
O=C1/C(=C/C=C/c2ccccc2)Oc2c1ccc(O)c2CN1CCN(CCO)CC1	i	i	i	i	-5.68*
O=S1(=O)N=C(N2CCc3ccccc3C2)c2ccccc21	i	i	i	-7.41*	i
CN(C(=O)COC(=O)c1cccnc1Nc1ccccc1F)C1CCS(=O)(=O)C1 (configuration not stated)	i	i	i	i	i
CCn1c(COc2ccc(C(C)C)cc2)nnc1SCC(=O)Nc1nccs1	i	i	i	i	-7.57*
CCSc1nnc(NC(=O)Cc2cc(OC)c(OC)c(OC)c2)s1	i	i	i	i	i
CCCC1=NN2C(=N)/C(=C\c3ccc(OCCOc4ccc(NC(C)=O)cc4)c(OC)c3)C(=O)N=C2S1	i	15*	i	i	i
Cn1c(Sc2ccccc2Cl)c(C=O)c2ccccc21	i	i	i	-8.54*	i
O=C1c2cccc3c([N+](=O)[O-])ccc(c23)C(=O)N1CCc1ccccn1	i	i	i	i	i
COc1nc(Oc2ccc(C(=O)O)cc2)nc(Oc2ccc(C(=O)O)cc2)n1	i	i	i	i	i
O=C(C[n+]1ccccc1)Nc1ccccc1C(F)(F)F	i	i	i	i	i
Cc1cc(C)nc(/N=C(\N)Nc2cccc([N+](=O)[O-])c2)n1	40.5*	i	i	i	i
Cc1c(Cl)cnc(NC(=O)COC(=O)c2cccc(S(=O)(=O)N3c4ccccc4CC3C)c2)c1Cl (configuration not stated)	i	i	i	i	i
C#CCOCCOCCOCCNc1nc(N2CCN(C(=O)CCCCCCCCCCNC(=O)[C@H](CCCCN)n3cc(C)nn3)CC2)nc(N2CCN(C(=O)CCCCCCCCCCNC(=O)[C@@H]([C@H](C)O)n3cc(C)nn3)CC2)n1	i	i	.	.	i
Cc1ccc(-n2nc(C)c(/C=N/NC(=O)c3cccnc3)c2Cl)cc1	i	i	i	i	-4.82*
CSCCC(NC(=O)c1ccco1)C(=O)OCc1cc([N+](=O)[O-])cc2c1OCOC2 (configuration not stated)	28.4*	i	i	i	i
